Results published in ChEMBL document CHEMBL3608281, “Synthesis and biological evaluation of novel 3,9-substituted β-carboline derivatives as anticancer agents” (Bioorg Med Chem Lett, 2015).

Key:
[1] = Cytotoxicity against human 2774 cells incubated for 48 hrs by MTT assay; type: functional, cell-based
Procedure, shortened: (§1)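 Human tumour lines (HL-60 leukemia, Hep3B liver, H460 lung, A498 renal, COLO205 colon, 2774 and SK-OV-3 ovarian) and normal Detroit 551 skin fibroblasts were exposed to a range of concentrations for 48 h. IC50 is the concentration giving 50% proliferation inhibition, as the mean of three independent determinations.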

SK-OV-3 = experiment: Cytotoxicity against human SKOV3 cells incubated for 48 hrs by MTT assay; type: functional, cell-based; conditions: SK-OV-3, 48 h; procedure, shortened: as §1
A498 = experiment: Cytotoxicity against human A498 cells incubated for 48 hrs by MTT assay; type: functional, cell-based; conditions: A498, 48 h
Detroit 551 = experiment: Cytotoxicity against human Detroit 551 cells incubated for 48 hrs by MTT assay; type: cell-based; conditions: Detroit 551, 48 h; procedure, shortened: as §1
[2] = Cytotoxicity against human H460 cells incubated for 48 hrs by MTT assay; type: functional, cell-based; conditions: NCI-H460, 48 h; procedure, shortened: as §1
[3] = Cytotoxicity against human Hep3B cells incubated for 48 hrs by MTT assay; type: functional, cell-based, Hep 3B2; procedure, shortened: as §1
COLO 205 = experiment: Cytotoxicity against human COLO205 cells incubated for 48 hrs by MTT assay; type: functional, cell-based; conditions: COLO 205, 48 h; procedure, shortened: as §1
HL-60 = experiment: Cytotoxicity against human HL60 cells incubated for 48 hrs by MTT assay; type: functional, cell-based; conditions: HL-60, 48 h; procedure, shortened: as §1

| SMILES | IC50 [1] | IC50 (SK-OV-3) | IC50 (A498) | IC50 (Detroit 551) | IC50 [2] | IC50 [3] | IC50 (COLO 205) | IC50 (HL-60) |
| --- | --- | --- | --- | --- | --- | --- | --- | --- |
| CCOC(=O)c1cc2c3ccccc3n(Cc3ccccc3)c2cn1 | 26.8 µM | 3 µM | 48.2 µM | 50 µM | > 100 µM | > 100 µM | > 100 µM | > 100 µM |
| CCOC(=O)c1cc2c3ccccc3n(Cc3ccccc3OC)c2cn1 | > 100 µM | > 100 µM | 41.3 µM | > 100 µM | > 100 µM | 8.9 µM | > 100 µM | 3.9 µM |
| CCOC(=O)c1cc2c(cn1)[nH]c1ccccc12 | > 100 µM | > 100 µM | > 100 µM | > 100 µM | > 100 µM | > 100 µM | > 100 µM | > 100 µM |
| CCOC(=O)c1cc2c3ccccc3n(Cc3ccc(OC)cc3)c2cn1 | > 100 µM | > 100 µM | 38.5 µM | 50 µM | 50 µM | 50 µM | 36.9 µM | 39 µM |
| CCOC(=O)c1cc2c3ccccc3n(Cc3ccncc3)c2cn1 | > 100 µM | > 100 µM | > 100 µM |  |  |  | > 100 µM |  |
| O=C(O)c1cc2c3ccccc3n(Cc3ccc(Cl)cc3)c2cn1 |  |  | 9.9 µM |  | 15.1 µM | 1.2 µM | 26.5 µM | 3.9 µM |
| OCc1cc2c3ccccc3nc-2c[nH]1 | > 100 µM | > 100 µM | > 100 µM | > 100 µM | > 100 µM | > 100 µM | > 100 µM | > 100 µM |
| CCOC(=O)c1cc2c3ccccc3n(Cc3cc(OC)c(OC)c(OC)c3)c2cn1 | > 100 µM | > 100 µM | > 100 µM | > 100 µM | > 100 µM | > 100 µM | > 100 µM | 21.9 µM |
| CCOC(=O)c1cc2c3ccccc3n(Cc3ccc(F)cc3)c2cn1 | > 100 µM | > 100 µM | 50.4 µM | > 100 µM | > 100 µM | > 100 µM | > 100 µM | > 100 µM |
| O=C(O)c1cc2c3ccccc3n(Cc3ccc(F)cc3)c2cn1 | 23.5 µM | 27.7 µM | 7.6 µM |  |  |  | 33.5 µM |  |
| CCOC(=O)c1cc2c3ccccc3n(Cc3cc(OC)cc(OC)c3)c2cn1 | > 100 µM | 24.4 µM | > 100 µM | > 100 µM | > 100 µM | > 100 µM | > 100 µM | > 100 µM |
